Data from ChEMBL document CHEMBL1629490, “Synthesis and anti-inflammatory evaluation of novel mono-carbonyl analogues of curcumin in LPS-stimulated RAW 264.7 macrophages” (Eur J Med Chem, 2010).
Activity calls are given as the source filed them. No cut-off for these calls is given here.

Tests used:
RAW264.7 [1] = assay: Antiinflammatory activity in mouse RAW264.7 cells assessed as inhibition of LPS-induced IL-6 production at 10 uM after 2 hrs by ELISA; assay type: functional; conditions: for inhibition at 10 µM: RAW264.7, 2 h
How it was run: (§1)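 RAW 264.7 cells were grown in DMEM with 10% heat-inactivated FBS and penicillin/streptomycin at 37 °C with 5% CO2, plated at 4.0 × 10^5/plate overnight, and pretreated for 2 h with compound at 10 µM (DMSO stock; vehicle control). LPS (0.5 µg/ml) was added for 22 h. TNF-α and IL-6 in the medium were measured by ELISA, normalized to cell protein, and expressed as % of LPS control. Values are mean ± SE of 3–5 independent experiments.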

RAW264.7 [2] = assay: Antiinflammatory activity in mouse RAW264.7 cells assessed as inhibition of LPS-induced TNF alpha production at 10 uM after 2 hrs by ELISA; assay type: functional; conditions: for inhibition at 10 µM: RAW264.7, 2 h; how it was run: as §1
RAW264.7 [3] = assay: Antiinflammatory activity in mouse RAW264.7 cells assessed as inhibition of LPS-induced TNF alpha production at 1 to 20 uM after 2 hrs by ELISA; assay type: functional, cell-based
How it was run: (§2)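 Murine RAW 264.7 cells were plated at 4.0 × 10^6/plate overnight (37 °C, 5% CO2) and pretreated for 2 h with compound at 1, 2.5, 5.0, 10 and 20 µM. LPS at 0.5 µg/ml followed for 22 h. Media TNF-α and IL-6 were measured by ELISA, normalized to total cell-lysate protein, and given as % of LPS control. Values are mean ± SE of 3–5 independent experiments.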

RAW264.7 [4] = assay: Antiinflammatory activity in mouse RAW264.7 cells assessed as inhibition of LPS-induced IL-6 production after 2 hrs by ELISA; assay type: functional, cell-based; conditions: RAW264.7, 2 h
RAW264.7 [5] = assay: Antiinflammatory activity in mouse RAW264.7 cells assessed as inhibition of LPS-induced TNF alpha production after 2 hrs by ELISA; assay type: functional, cell-based; conditions: RAW264.7, 2 h
RAW264.7 [6] = assay: Antiinflammatory activity in mouse RAW264.7 cells assessed as inhibition of LPS-induced IL-6 production at 1 to 20 uM after 2 hrs by ELISA; assay type: functional, cell-based; how it was run: as §2
RAW264.7 [7] = assay: Cytotoxicity against mouse RAW264.7 cells; assay type: cell-based

SMILES | inhibition (RAW264.7 [1]) | inhibition (RAW264.7 [2]) | inhibition at 10 µM (RAW264.7 [2]) | further results
O=C1/C(=C/c2ccc(N3CCOCC3)cc2)CC/C1=C\c1ccc(N2CCOCC2)cc1 | Active | Active | – | –
O=C1/C(=C/c2cccc(C(F)(F)F)c2F)CCC/C1=C\c1cccc(C(F)(F)F)c1F | Active | – | > 20% | –
COc1cc(OC)c(OC)cc1/C=C/C(=O)/C=C/c1cc(OC)c(OC)cc1OC | Active | – | > 20% | –
O=C(/C=C/c1ccc(N2CCOCC2)cc1)/C=C/c1ccc(N2CCOCC2)cc1 | – | – | > 20% | inhibition at 10 µM (RAW264.7 [1]): 50%
O=C1/C(=C/c2ccc(N3CCCCC3)cc2)CC/C1=C\c1ccc(N2CCCCC2)cc1 | Active | – | 20% | –
O=C1/C(=C/c2ccc(N3CCOCC3)cc2)CCC/C1=C\c1ccc(N2CCOCC2)cc1 | Active | Active | – | –
O=C(/C=C/c1ccc(N2CCCCC2)cc1)/C=C/c1ccc(N2CCCCC2)cc1 | – | Active | – | inhibition at 10 µM (RAW264.7 [1]): 50%
CCOc1ccc(Br)cc1/C=C/C(=O)/C=C/c1cc(Br)ccc1OCC | Active | Active | – | inhibition (RAW264.7 [3]): Dose-dependent effect; IC50 (RAW264.7 [4]): 3.64 µM; IC50 (RAW264.7 [5]): 6.28 µM; inhibition (RAW264.7 [6]): Dose-dependent effect; Activity (RAW264.7 [7]): Non-toxic
CCOc1ccc(Br)cc1/C=C1\CC/C(=C\c2cc(Br)ccc2OCC)C1=O | Active | Active | – | –
Cc1cc(N(CCCl)CCCl)ccc1/C=C1\CC/C(=C\c2ccc(N(CCCl)CCCl)cc2C)C1=O | – | Active | – | inhibition at 10 µM (RAW264.7 [1]): 30%
O=C(/C=C/c1c(F)cccc1C(F)(F)F)/C=C/c1c(F)cccc1C(F)(F)F | – | Active | – | inhibition at 10 µM (RAW264.7 [1]): 30%
COc1ccc(/C=C2\CC/C(=C\c3ccc(OC)cc3F)C2=O)c(F)c1 | Active | – | 20% | –
COc1ccc(F)c(/C=C2\CCC/C(=C\c3cc(OC)ccc3F)C2=O)c1 | Active | – | 20% | –
COc1ccc(/C=C/C(=O)/C=C/c2ccc(OC)cc2F)c(F)c1 | – | – | 20% | inhibition at 10 µM (RAW264.7 [1]): 51.1%
COc1cc(OC)c(OC)cc1/C=C1\CCC/C(=C\c2cc(OC)c(OC)cc2OC)C1=O | Active | Active | – | –
O=C1/C(=C/c2c(F)cccc2C(F)(F)F)CC/C1=C\c1c(F)cccc1C(F)(F)F | Active | – | > 20% | –
O=C1/C(=C/c2c(F)cccc2C(F)(F)F)CCC/C1=C\c1c(F)cccc1C(F)(F)F | Active | Active | – | –

SMILES | inhibition (RAW264.7 [1]) | inhibition (RAW264.7 [2]) | inhibition at 10 µM (RAW264.7 [2]) | further results
COc1ccc(F)c(/C=C2\CC/C(=C\c3cc(OC)ccc3F)C2=O)c1 | – | Active | – | inhibition at 10 µM (RAW264.7 [1]): 30%
CCN(CC)c1ccc(/C=C2\CCC/C(=C\c3ccc(N(CC)CC)cc3)C2=O)cc1 | Active | Active | – | –
CCOc1ccc(Br)cc1/C=C1\CCC/C(=C\c2cc(Br)ccc2OCC)C1=O | Active | Active | – | –
O=C1/C(=C/c2ccc(C(F)(F)F)cc2C(F)(F)F)CCC/C1=C\c1ccc(C(F)(F)F)cc1C(F)(F)F | Active | – | 20% | –
CCN(CC)c1ccc(/C=C/C(=O)/C=C/c2ccc(N(CC)CC)cc2)cc1 | – | Active | – | inhibition at 10 µM (RAW264.7 [1]): 50%
COc1cc(OC)c(OC)cc1/C=C1\CC/C(=C\c2cc(OC)c(OC)cc2OC)C1=O | Active | Active | – | –
COc1cccc(/C=C2\CC/C(=C\c3cccc(OC)c3O)C2=O)c1O | Active | Active | – | –
CCOC(OCC)c1cccc(/C=C2\CC/C(=C\c3cccc(C(OCC)OCC)c3)C2=O)c1 | Active | Active | – | –
COc1cc(/C=C/C(=O)CC(=O)/C=C/c2ccc(O)c(OC)c2)ccc1O [CURCUMIN] | – | – | 35.6% | inhibition at 10 µM (RAW264.7 [1]): 75.7%
O=C1/C(=C/c2ccc(C(F)(F)F)cc2F)CC/C1=C\c1ccc(C(F)(F)F)cc1F | Active | Active | – | –
Cc1cc(N(CCCl)CCCl)ccc1/C=C/C(=O)/C=C/c1ccc(N(CCCl)CCCl)cc1C | – | – | 20% | inhibition at 10 µM (RAW264.7 [1]): 30%
O=C1/C(=C/c2cccc(C(F)(F)F)c2F)CC/C1=C\c1cccc(C(F)(F)F)c1F | Active | Active | – | –
O=C1/C(=C/c2ccc(N3CCCCC3)cc2)CCC/C1=C\c1ccc(N2CCCCC2)cc1 | Active | Active | – | –
Cc1cc(N(CCCl)CCCl)ccc1/C=C1\CCC/C(=C\c2ccc(N(CCCl)CCCl)cc2C)C1=O | Active | Active | – | –
O=C1/C(=C/c2ccc(C(F)(F)F)cc2F)CCC/C1=C\c1ccc(C(F)(F)F)cc1F | Active | Active | – | –
COc1cccc(/C=C/C(=O)/C=C/c2cccc(OC)c2O)c1O | Active | Active | – | –
CCN(CC)c1ccc(/C=C2\CC/C(=C\c3ccc(N(CC)CC)cc3)C2=O)cc1 | – | – | 67.5% | inhibition (RAW264.7 [3]): Dose-dependent effect; inhibition at 10 µM (RAW264.7 [1]): 92.7%; IC50 (RAW264.7 [4]): 1.07 µM; IC50 (RAW264.7 [5]): 16.4 µM; inhibition (RAW264.7 [6]): Dose-dependent effect; Activity (RAW264.7 [7]): Non-toxic
